The record followed here is ChEMBL document CHEMBL2321838, “Chemistry and pharmacological studies of 3-alkoxy-2,5-disubstituted-pyridinyl compounds as novel selective α4β2 nicotinic acetylcholine receptor ligands that reduce alcohol intake in rats” (J Med Chem, 2013).

In general, EC50 refers to the concentration needed to bring the measured effect to its halfway point. A word on the Emax: it is the size of the effect at its maximum, as opposed to the concentration needed. By IC50 is commonly meant the concentration at which inhibition is half-maximal. As usually defined, the Ki is a measure of affinity in units of concentration, obtained from inhibition or displacement.

Data set [1] has as its system Mustela putorius furo. As to the kind of experiment: Toxicity in ferret assessed as cessation of movement at 0.5 mg/kg, sc measured for 60 mins. Format: organism-based. Details: dose 0.5 mg/kg, route subcutaneous. To be noted: in vivo, 1 h. In outline: (§1)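 Male ferrets (0.9−1.5 kg), food withheld overnight, water ad libitum. Drug in 0.9% saline, given subcutaneously in the subscapular region after a 30 min acclimation in an individual polycarbonate enclosure. Emesis and nausea-linked behaviours (retching, oral stereotypy, backward walking, locomotion) were scored by 60 min observation with video recording. Affected animals were then given granisetron plus dexamethasone 1 mg/kg i.p.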

Data set [2] concerns Mustela putorius furo. As to the kind of experiment: Toxicity in ferret assessed as induction of emetic episodes at 0.5 mg/kg, sc measured for 60 mins. The class given is organism-based. Details: dose 0.5 mg/kg, route subcutaneous. The conditions noted are these: in vivo, 1 h. The essentials:
as §1

Data set [3] relates to Mustela putorius furo. As to the kind of experiment: Toxicity in ferret assessed as induction of licking behavior at 0.5 mg/kg, sc measured 2.20 mins post injection. The class given is organism-based. Details: dose 0.5 mg/kg, route subcutaneous. The conditions noted are these: in vivo, 132 s. In outline: as §1
Data set [4] concerns the target T1, Neuronal acetylcholine receptor; alpha3/beta4 (Rattus norvegicus, UniProt P04757+P12392). As to the kind of experiment: Agonist activity at rat alpha3beta4 nACHR expressed in HEK293 cells assessed as […] by liquid scintillation counting analysis. Format: cell-based.
Data set [5] relates to Mustela putorius furo. As to the kind of experiment: Toxicity in ferret assessed as reduction in locomotor behavior at 0.5 mg/kg, sc measured 1.05 mins to 1 hr post injection. To be noted: in vivo. Also on record: dose 0.5 mg/kg, route subcutaneous. The class given is organism-based. The essentials: as §1
For data set [6], the system named is Mustela putorius furo. In words: Toxicity in ferret assessed as increase in breathing at 0.5 mg/kg, sc measured for 60 mins. Details: dose 0.5 mg/kg, route subcutaneous. The conditions noted are these: in vivo, 1 h. The class given is organism-based. In outline:
as §1

Data set [7] deals with Mustela putorius furo. As to the kind of experiment: Toxicity in ferret assessed as induction of retching at 0.5 mg/kg, sc measured for 60 mins. To be noted: in vivo, 1 h. The class given is organism-based. Also on record: dose 0.5 mg/kg, route subcutaneous. In outline:
as §1

Data set [8] has as its system Mustela putorius furo. In words: Toxicity in ferret assessed as backward walking episodes at 0.5 mg/kg, sc measured 2.20 mins post injection. The class given is organism-based. Also on record: dose 0.5 mg/kg, route subcutaneous. To be noted: in vivo, 132 s. In outline:
as §1

Data set [9] concerns the target T2, Neuronal acetylcholine receptor; alpha4/beta2 (Homo sapiens, UniProt P17787+P43681). In words: Agonist activity at human alpha4beta2 nACHR expressed in HEK293 cells assessed as […] by liquid scintillation counting analysis. The class given is cell-based.
In data set [10] the target is T2, Neuronal acetylcholine receptor; alpha4/beta2. In words: Agonist activity at human alpha4beta2 nACHR expressed in HEK293 cells assessed as […] by liquid scintillation counting analysis relative to nicotine. The class given is cell-based.
The species entered for data set [11] is Rattus norvegicus. As to the kind of experiment: Selectivity ratio of Ki for rat alpha3beta4 nACHR to rat alpha4beta2 nACHR.
The species entered for data set [12] is Rattus norvegicus. As to the kind of experiment: Selectivity ratio of Ki for rat alpha7 nACHR to rat alpha4beta2 nACHR.
The target in data set [13] is T1, Neuronal acetylcholine receptor; alpha3/beta4. As to the kind of experiment: Desensitization of rat alpha3beta4 nACHR expressed in HEK293 cells assessed as inhibition of 86Rb+ efflux preincubated for 10 mins measured after 2 hrs by liquid scintillation counting analysis. The class given is cell-based.
Data set [14] deals with Neuronal acetylcholine receptor; alpha4/beta2 (Rattus norvegicus) (UniProt P09483+P12390). As to the kind of experiment: Ratio of (-)-nicotine Ki to compound Ki for rat alpha4beta2 nACHR. Format: protein-complex assay.
The test system of data set [15] is Mustela putorius furo. In words: Toxicity in ferret assessed as induction of emetic episodes at 1 to 30 mg/kg, sc measured for 60 mins. Format: organism-based. Also on record: dose 1-30 mg/kg, route subcutaneous. To be noted: in vivo, 1 h. In outline: (§2)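 Male ferrets (0.9–1.5 kg), food withheld overnight, water ad libitum. After 30 min acclimation alone in an enclosure, single s.c. subscapular injection (1–30 mg/kg in 0.9% saline); emetic episodes and nausea-related stereotypical behaviours (gagging, licking, backward walking) scored by 60 min observation with video recording; n = 6.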

Data set [16] relates to Mustela putorius furo. As to the kind of experiment: Toxicity in ferret assessed as induction of stereotypical behavior at 1 to 30 mg/kg, sc measured for 60 mins. The class given is organism-based. Also on record: dose 1-30 mg/kg, route subcutaneous. To be noted: in vivo, 1 h. In outline: as §2
The subject of data set [17] is Rattus norvegicus. In words: Reduction of alcohol intake in sc dosed alcohol-preferring rat after 2 to 24 hrs relative to vehicle-treated control. The class given is functional, organism-based. In outline:
(§3)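 Adult male selectively bred alcohol-preferring (P) rats with two-bottle access (water, alcohol) in Richter tubes, 12:12 light–dark, 22 °C. After stable baseline, single s.c. injection of 0.33, 1 or 3 mg/kg or vehicle; alcohol and water intake (g/kg) read at 2, 4, 6 and 24 h. Crossover, random assignment, ≥3 days between injections, n = 18; mean ± SEM.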

Data set [18] has as its system Rattus norvegicus. As to the kind of experiment: Reduction of alcohol intake in alcohol-preferring rat at 1 mg/kg, sc after 24 hrs. The class given is functional, organism-based. Also on record: dose 1 mg/kg. The essentials: as §3
In data set [19] the test system is Rattus norvegicus. In words: Reduction of alcohol intake in alcohol-preferring rat at 3 mg/kg, sc after 6 to 24 hrs. The class given is functional, organism-based. Also on record: dose 3 mg/kg. The essentials:
as §3

In data set [20] the test system is Rattus norvegicus. In words: Reduction of alcohol intake in alcohol-preferring rat at […], sc after 2 to 24 hrs. Format: functional, organism-based. Details: dose 0.33 mg/kg.
The target of data set [21] is T1, Neuronal acetylcholine receptor; alpha3/beta4. In words: Displacement of [3H]-Epibatidine from rat alpha3beta4 nACHR expressed in HEK293 cell membranes by liquid scintillation counting analysis. Also on record: species or system Membrane.
The species entered for data set [22] is Rattus norvegicus. As to the kind of experiment: Displacement of [3H]-Epibatidine from rat nACHR fore-brain by liquid scintillation counting analysis. A general note: In a radioligand displacement assay an active substance lowers the binding of a labelled ligand.
Data set [23] concerns the target T2, Neuronal acetylcholine receptor; alpha4/beta2. In words: Desensitization of human alpha4beta2 nACHR expressed in HEK293 cells assessed as inhibition of 86Rb+ efflux preincubated for 10 mins measured after 2 hrs by liquid scintillation counting analysis. Format: cell-based.
The target in data set [24] is Neuronal acetylcholine receptor; alpha3/beta4 (Rattus norvegicus) (UniProt P04757+P12392). In words: Agonist activity at rat alpha3beta4 nACHR expressed in HEK293 cells assessed as stimulation of 86Rb+ efflux after 2 hrs by liquid scintillation counting analysis relative to nicotine. The class given is cell-based.

Calls of active or inactive are those of the source. The calls are words filed in the database; no cut-off is given here.

T2 sequence (P17787 whole entry): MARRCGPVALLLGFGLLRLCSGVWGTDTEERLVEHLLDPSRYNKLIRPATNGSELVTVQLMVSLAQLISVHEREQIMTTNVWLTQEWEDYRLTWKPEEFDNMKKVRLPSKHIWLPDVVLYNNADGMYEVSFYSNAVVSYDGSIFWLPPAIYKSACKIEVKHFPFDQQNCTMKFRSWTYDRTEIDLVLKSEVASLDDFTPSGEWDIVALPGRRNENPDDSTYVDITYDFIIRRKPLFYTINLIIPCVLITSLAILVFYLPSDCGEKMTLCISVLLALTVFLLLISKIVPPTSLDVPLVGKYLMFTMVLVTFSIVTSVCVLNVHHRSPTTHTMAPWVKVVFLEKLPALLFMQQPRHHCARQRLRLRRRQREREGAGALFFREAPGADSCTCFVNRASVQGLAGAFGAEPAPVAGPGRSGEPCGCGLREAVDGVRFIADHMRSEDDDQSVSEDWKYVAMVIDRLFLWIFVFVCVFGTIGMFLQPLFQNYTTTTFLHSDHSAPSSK
T2 sequence (P43681 whole entry): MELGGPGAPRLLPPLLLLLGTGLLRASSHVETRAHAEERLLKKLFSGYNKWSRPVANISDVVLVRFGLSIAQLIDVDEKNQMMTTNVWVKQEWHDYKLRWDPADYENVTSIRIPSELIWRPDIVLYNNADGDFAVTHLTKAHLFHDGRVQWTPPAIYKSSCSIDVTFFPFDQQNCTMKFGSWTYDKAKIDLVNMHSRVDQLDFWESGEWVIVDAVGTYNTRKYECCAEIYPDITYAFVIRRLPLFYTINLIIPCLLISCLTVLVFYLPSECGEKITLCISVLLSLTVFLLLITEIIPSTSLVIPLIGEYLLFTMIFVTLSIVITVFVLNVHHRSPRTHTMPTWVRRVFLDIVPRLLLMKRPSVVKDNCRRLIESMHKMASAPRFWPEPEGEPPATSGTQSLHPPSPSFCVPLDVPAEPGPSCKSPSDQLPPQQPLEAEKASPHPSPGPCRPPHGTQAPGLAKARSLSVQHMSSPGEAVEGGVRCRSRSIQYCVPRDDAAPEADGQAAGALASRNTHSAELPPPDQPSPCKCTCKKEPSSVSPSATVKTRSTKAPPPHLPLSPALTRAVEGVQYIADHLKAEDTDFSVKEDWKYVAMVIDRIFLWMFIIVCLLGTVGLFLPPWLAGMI
T1 sequence (P04757 whole entry): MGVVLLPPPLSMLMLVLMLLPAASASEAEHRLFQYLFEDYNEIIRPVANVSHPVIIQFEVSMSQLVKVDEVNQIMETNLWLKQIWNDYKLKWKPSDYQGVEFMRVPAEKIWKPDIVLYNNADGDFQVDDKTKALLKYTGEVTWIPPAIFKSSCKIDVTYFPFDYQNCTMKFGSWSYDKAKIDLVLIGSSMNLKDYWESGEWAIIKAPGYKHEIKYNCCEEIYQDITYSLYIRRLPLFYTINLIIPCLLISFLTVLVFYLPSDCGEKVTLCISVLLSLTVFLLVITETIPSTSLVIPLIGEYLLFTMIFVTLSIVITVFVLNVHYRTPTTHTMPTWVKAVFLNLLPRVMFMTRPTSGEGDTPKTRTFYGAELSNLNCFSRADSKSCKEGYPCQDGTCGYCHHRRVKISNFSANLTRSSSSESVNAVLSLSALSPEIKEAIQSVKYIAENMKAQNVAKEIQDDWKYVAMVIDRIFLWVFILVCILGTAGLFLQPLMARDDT
T1 sequence (P12392 whole entry): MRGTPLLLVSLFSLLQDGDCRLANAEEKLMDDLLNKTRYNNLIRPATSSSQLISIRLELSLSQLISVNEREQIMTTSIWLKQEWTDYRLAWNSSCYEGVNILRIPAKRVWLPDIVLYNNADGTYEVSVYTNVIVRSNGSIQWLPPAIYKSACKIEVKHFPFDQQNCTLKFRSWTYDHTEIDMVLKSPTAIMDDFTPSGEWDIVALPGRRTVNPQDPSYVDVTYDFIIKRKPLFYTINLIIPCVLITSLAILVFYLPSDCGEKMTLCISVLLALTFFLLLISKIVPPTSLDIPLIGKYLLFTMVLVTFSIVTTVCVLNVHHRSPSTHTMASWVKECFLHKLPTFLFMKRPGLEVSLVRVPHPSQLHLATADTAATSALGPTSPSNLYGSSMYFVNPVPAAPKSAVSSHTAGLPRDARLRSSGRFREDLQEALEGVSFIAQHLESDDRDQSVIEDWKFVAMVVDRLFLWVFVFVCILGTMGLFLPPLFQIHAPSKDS

Turning to `c1cnc2cc3c(cc2n1)[C@@H]1CNC[C@H]3C1` [VARENICLINE], the Activity entry is “Toxic” in the data set with Mustela putorius furo [1]; “Non-toxic” in the data set with Mustela putorius furo [2]; “Toxic” in the data set with Mustela putorius furo [3]; “Toxic” with Mustela putorius furo [5]; “Toxic” in the data set with Mustela putorius furo [6]; “Toxic” in the data set on Mustela putorius furo [7]. In addition, in the data set with Mustela putorius furo [8], the Activity result is “Toxic”. In data set [4] (read-out: EC50), the EC50 is 21 µM.

With `CCCCC#Cc1cnc(C)c(OC[C@@H]2CCCN2)c1`, the EC50 entry in data set [4] (hek293) and in [9] (hek293) was “Not Active” each time.

With `Cc1ncc(C#CC2CC2)cc1OC[C@@H]1CCN1`, the Emax in data set [10] stood at 17%. The Ratio Ki in the data set listed under Rattus norvegicus [11] and in the data set filed under Rattus norvegicus [12] was 16000 each time. Moreover, the EC50 result in [4] (hek293) was “Not Active”. In [13], the IC50 is greater than 10 µM.

As for `Cc1ncc(C#CCCCCO)cc1OC[C@@H]1CCN1`, in [10], the Emax amounted to 20%. Moreover, the Ratio Ki was determined as 70000 in the data set listed under Rattus norvegicus [11], 2 in [14] and 40000 in the data set listed under Rattus norvegicus [12]. Also, the EC50 result in data set [4] (hek293) was “Not Active”; in data set [9] (read-out: EC50), 0.45 µM. For the same compound, the half-inhibitory concentration (IC50) in [13] is greater than 10 µM.

Consider `CCCCC#Cc1cnc(C)c(OC[C@@H]2CCN2)c1`, for which the Emax in [10] is 15%. For the same compound, the values for the Activity entry with Mustela putorius furo [15], in the data set with Mustela putorius furo [16] and in the data set on Rattus norvegicus [17] were “Non-toxic”, “Non-toxic” and “Dose-dependent effect”, respectively. In addition, the Ratio Ki in the data set listed under Rattus norvegicus [11] is 19000; in the data set filed under Rattus norvegicus [12], 7800. The outcome in the data set with Rattus norvegicus [18] and in the data set on Rattus norvegicus [19] was Active. Further, the EC50 result in [4] (hek293) is “Not Active”. In data set [13], the IC50 was greater than 10 µM. In addition, the outcome in the data set with Rattus norvegicus [20] was inactive.

Regarding `CCCCC#Cc1cnc(C(F)(F)F)c(OC[C@@H]2CCN2)c1`, the Ki in data set [21] is greater than 100 µM. Further, the Ratio Ki in the data set filed under Rattus norvegicus [22] was greater than 100000.

For `Cc1ncc(C#CCCCCCl)cc1OC[C@@H]1CCN1`, the Ratio Ki in the data set filed under Rattus norvegicus [11] is 17000; in the data set filed under Rattus norvegicus [12], 13000; in the data set filed under Rattus norvegicus [22], 32. The EC50 entry in data set [4] (hek293) and in data set [9] (hek293) was “Not Active” in each case. Besides, the IC50 in data set [13] is greater than 10 µM.

In the case of `Cc1ncc(C#CCCCCF)cc1OC[C@@H]1CCN1`, the EC50 result in data set [4] (hek293) and in [9] (hek293) was “Not Active” each time. Moreover, the IC50 in data set [13] is greater than 10 µM.

For the compound `OCCCCC#Cc1cncc(OC[C@@H]2CCN2)c1`, the figures for the Ratio Ki in the data set listed under Rattus norvegicus [11] and in the data set listed under Rattus norvegicus [12] were 31000 and 11000, respectively. For the same compound, in [23], the IC50 stood at 0.011 µM. Moreover, the Emax in data set [24] was determined as 12%. In addition, the EC50 in data set [4] (read-out: EC50) was 30 µM.
